Data from ChEMBL document CHEMBL4689842, “EUbOPEN Chemogenomics Library wave 1” (2021).

Tested on: HEK-293T
Assay: Multiplex assay against HEK293T;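 on Population Tubulin-Different-Phenotype (%): share of the cells with healthy nuclei that show this phenotype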
Assay type: toxicity, cell-based
Conditions: human
Outline: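 Live cells were stained at seeding with Hoechst33342, BioTracker Green Microtubule Cytoskeleton Dye, MitoTracker Red and Annexin V Alexa Fluor 680. Following compound addition, they were imaged on a CQ1 microscope at 37°C and 5% CO2 and gated by CellPathfinder machine learning into Hoechst high-intensity objects or normal cells, with normal cells split into healthy, pyknosed or fragmented nuclei and pyknosed cells into mitotic or apoptotic. Tubulin, mitochondrial-mass and membrane-permeability phenotypes are per cents of healthy-nucleus cells.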

[1] = 12 h, 1 µM, compound concentration 1 uM, replicate 1
[2] = 12 h, 1 µM, compound concentration 1 uM, replicate 2
[3] = 12 h, 10 µM, compound concentration 10 uM, replicate 1
[4] = 12 h, 10 µM, compound concentration 10 uM, replicate 2
[5] = 24 h, 1 µM, compound concentration 1 uM, replicate 1
[6] = 24 h, 1 µM, compound concentration 1 uM, replicate 2
[7] = 24 h, 10 µM, compound concentration 10 uM, replicate 1
[8] = 24 h, 10 µM, compound concentration 10 uM, replicate 2
[9] = 48 h, 1 µM, compound concentration 1 uM, replicate 1
[10] = 48 h, 1 µM, compound concentration 1 uM, replicate 2
[11] = 48 h, 10 µM, compound concentration 10 uM, replicate 1
[12] = 48 h, 10 µM, compound concentration 10 uM, replicate 2

CCOC(=O)c1c(C)[nH]c2ccc3c(c12)CN1CCc2cc(OC)ccc2C1O3 (stereo unspecified)
Population Apoptotic (%) [1]: 61%
Population Fragmented Nuclei (%) [1]: 14%
Population Healthy Nuclei (%) [1]: 30%
Population Hoechst High Intensity Objects (%) [1]: 14%
Population Membrane Permeable-Phenotype (%) [1]: 1%
Population Mitochondria Different-Phenotype (%) [1]: 100%
Population Mitotic Cells (%) [1]: 38%
Population Normal (%) [1]: 85%
Population Pyknosed Nuclei (%) [1]: 54%
Total Cell Count [1]: 228
Population Apoptotic (%) [2]: 36%
Population Fragmented Nuclei (%) [2]: 4%
Population Healthy Nuclei (%) [2]: 28%
Population Hoechst High Intensity Objects (%) [2]: 5%
Population Membrane Permeable-Phenotype (%) [2]: 5%
Population Mitochondria Different-Phenotype (%) [2]: 88%
Population Mitotic Cells (%) [2]: 63%
Population Normal (%) [2]: 94%
Population Pyknosed Nuclei (%) [2]: 67%
Population Tubulin-Different-Phenotype (%) [2]: 86%
Total Cell Count [2]: 132
Population Apoptotic (%) [3]: 90%
Population Fragmented Nuclei (%) [3]: 12%
Population Hoechst High Intensity Objects (%) [3]: 20%
Population Membrane Permeable-Phenotype (%) [3]: 0%
Population Mitochondria Different-Phenotype (%) [3]: 100%
Population Mitotic Cells (%) [3]: 9%
Population Normal (%) [3]: 79%
Population Pyknosed Nuclei (%) [3]: 76%
Population Tubulin-Different-Phenotype (%) [3]: 95%
Total Cell Count [3]: 266
Population Apoptotic (%) [4]: 88%
Population Fragmented Nuclei (%) [4]: 5%
Population Healthy Nuclei (%) [4]: 10%
Population Hoechst High Intensity Objects (%) [4]: 12%
Population Membrane Permeable-Phenotype (%) [4]: 7%
Population Mitochondria Different-Phenotype (%) [4]: 92%
Population Mitotic Cells (%) [4]: 11%
Population Normal (%) [4]: 87%
Population Pyknosed Nuclei (%) [4]: 83%
Population Tubulin-Different-Phenotype (%) [4]: 92%
Total Cell Count [4]: 156
Population Apoptotic (%) [5]: 57%
Population Fragmented Nuclei (%) [5]: 17%
Population Healthy Nuclei (%) [5]: 47%
Population Hoechst High Intensity Objects (%) [5]: 7%
Population Membrane Permeable-Phenotype (%) [5]: 0%
Population Mitochondria Different-Phenotype (%) [5]: 94%
Population Mitotic Cells (%) [5]: 42%
Population Normal (%) [5]: 92%
Population Pyknosed Nuclei (%) [5]: 35%
Population Tubulin-Different-Phenotype (%) [5]: 80%
Total Cell Count [5]: 254
Population Apoptotic (%) [6]: 48%
Population Fragmented Nuclei (%) [6]: 3%
Population Healthy Nuclei (%) [6]: 45%
Population Hoechst High Intensity Objects (%) [6]: 3%
Population Membrane Permeable-Phenotype (%) [6]: 5%
Population Mitochondria Different-Phenotype (%) [6]: 91%
Population Mitotic Cells (%) [6]: 51%
Population Normal (%) [6]: 96%
Population Pyknosed Nuclei (%) [6]: 51%
Population Tubulin-Different-Phenotype (%) [6]: 86%
Total Cell Count [6]: 154
Population Apoptotic (%) [7]: 91%
Population Fragmented Nuclei (%) [7]: 15%
Population Healthy Nuclei (%) [7]: 8%
Population Hoechst High Intensity Objects (%) [7]: 22%
Population Membrane Permeable-Phenotype (%) [7]: 0%
Population Mitochondria Different-Phenotype (%) [7]: 94%
Population Mitotic Cells (%) [7]: 8%
Population Normal (%) [7]: 77%
Population Pyknosed Nuclei (%) [7]: 75%
Population Tubulin-Different-Phenotype (%) [7]: 94%
Total Cell Count [7]: 275
Population Apoptotic (%) [8]: 92%
Population Fragmented Nuclei (%) [8]: 6%
Population Healthy Nuclei (%) [8]: 9%
Population Hoechst High Intensity Objects (%) [8]: 16%
Population Mitochondria Different-Phenotype (%) [8]: 92%
Population Mitotic Cells (%) [8]: 7%
Population Normal (%) [8]: 83%
Population Pyknosed Nuclei (%) [8]: 84%
Population Tubulin-Different-Phenotype (%) [8]: 92%
Total Cell Count [8]: 158
Population Apoptotic (%) [9]: 52%
Population Fragmented Nuclei (%) [9]: 11%
Population Healthy Nuclei (%) [9]: 70%
Population Hoechst High Intensity Objects (%) [9]: 7%
Population Membrane Permeable-Phenotype (%) [9]: 1%
Population Mitochondria Different-Phenotype (%) [9]: 71%
Population Mitotic Cells (%) [9]: 47%
Population Normal (%) [9]: 92%
Population Pyknosed Nuclei (%) [9]: 17%
Population Tubulin-Different-Phenotype (%) [9]: 50%
Total Cell Count [9]: 354
Population Apoptotic (%) [10]: 36%
Population Fragmented Nuclei (%) [10]: 6%
Population Healthy Nuclei (%) [10]: 72%
Population Hoechst High Intensity Objects (%) [10]: 4%
Population Membrane Permeable-Phenotype (%) [10]: 2%
Population Mitochondria Different-Phenotype (%) [10]: 52%
Population Mitotic Cells (%) [10]: 63%
Population Normal (%) [10]: 95%
Population Pyknosed Nuclei (%) [10]: 21%
Population Tubulin-Different-Phenotype (%) [10]: 66%
Total Cell Count [10]: 226
Population Apoptotic (%) [11]: 80%
Population Fragmented Nuclei (%) [11]: 19%
Population Healthy Nuclei (%) [11]: 22%
Population Hoechst High Intensity Objects (%) [11]: 29%
Population Membrane Permeable-Phenotype (%) [11]: 0%
Population Mitochondria Different-Phenotype (%) [11]: 100%
Population Mitotic Cells (%) [11]: 19%
Population Normal (%) [11]: 70%
Population Pyknosed Nuclei (%) [11]: 58%
Population Tubulin-Different-Phenotype (%) [11]: 93%
Total Cell Count [11]: 290
Population Apoptotic (%) [12]: 93%
Population Fragmented Nuclei (%) [12]: 3%
Population Healthy Nuclei (%) [12]: 15%
Population Hoechst High Intensity Objects (%) [12]: 14%
Population Membrane Permeable-Phenotype (%) [12]: 5%
Population Mitochondria Different-Phenotype (%) [12]: 95%
Population Mitotic Cells (%) [12]: 6%
Population Normal (%) [12]: 85%
Population Pyknosed Nuclei (%) [12]: 80%
Population Tubulin-Different-Phenotype (%) [12]: 100%
Total Cell Count [12]: 148

Cc1ccc2nc(NCCN)c3ncc(C)n3c2c1.O=C(O)C(F)(F)F.O=C(O)C(F)(F)F
Population Apoptotic (%) [1]: 29%
Population Fragmented Nuclei (%) [1]: 14%
Population Healthy Nuclei (%) [1]: 67%
Population Hoechst High Intensity Objects (%) [1]: 13%
Population Membrane Permeable-Phenotype (%) [1]: 6%
Population Mitochondria Different-Phenotype (%) [1]: 2%
Population Mitotic Cells (%) [1]: 70%
Population Normal (%) [1]: 86%
Population Pyknosed Nuclei (%) [1]: 18%
Population Tubulin-Different-Phenotype (%) [1]: 3%
Total Cell Count [1]: 581
Population Apoptotic (%) [2]: 14%
Population Fragmented Nuclei (%) [2]: 10%
Population Healthy Nuclei (%) [2]: 85%
Population Hoechst High Intensity Objects (%) [2]: 2%
Population Membrane Permeable-Phenotype (%) [2]: 1%
Population Mitochondria Different-Phenotype (%) [2]: 9%
Population Mitotic Cells (%) [2]: 85%
Population Normal (%) [2]: 97%
Population Pyknosed Nuclei (%) [2]: 3%
Population Tubulin-Different-Phenotype (%) [2]: 5%
Total Cell Count [2]: 1754
Population Apoptotic (%) [3]: 25%
Population Fragmented Nuclei (%) [3]: 13%
Population Healthy Nuclei (%) [3]: 58%
Population Hoechst High Intensity Objects (%) [3]: 14%
Population Membrane Permeable-Phenotype (%) [3]: 5%
Population Mitochondria Different-Phenotype (%) [3]: 14%
Population Mitotic Cells (%) [3]: 75%
Population Normal (%) [3]: 85%
Population Pyknosed Nuclei (%) [3]: 27%
Population Tubulin-Different-Phenotype (%) [3]: 14%
Total Cell Count [3]: 591
Population Apoptotic (%) [4]: 26%
Population Fragmented Nuclei (%) [4]: 5%
Population Healthy Nuclei (%) [4]: 83%
Population Hoechst High Intensity Objects (%) [4]: 5%
Population Membrane Permeable-Phenotype (%) [4]: 1%
Population Mitochondria Different-Phenotype (%) [4]: 27%
Population Mitotic Cells (%) [4]: 73%
Population Normal (%) [4]: 94%
Population Pyknosed Nuclei (%) [4]: 10%
Population Tubulin-Different-Phenotype (%) [4]: 19%
Total Cell Count [4]: 1004
Population Apoptotic (%) [5]: 35%
Population Fragmented Nuclei (%) [5]: 14%
Population Healthy Nuclei (%) [5]: 76%
Population Hoechst High Intensity Objects (%) [5]: 6%
Population Membrane Permeable-Phenotype (%) [5]: 5%
Population Mitochondria Different-Phenotype (%) [5]: 3%
Population Mitotic Cells (%) [5]: 64%
Population Normal (%) [5]: 93%
Population Pyknosed Nuclei (%) [5]: 8%
Population Tubulin-Different-Phenotype (%) [5]: 6%
Total Cell Count [5]: 670
Population Apoptotic (%) [6]: 5%
Population Fragmented Nuclei (%) [6]: 30%
Population Healthy Nuclei (%) [6]: 67%
Population Hoechst High Intensity Objects (%) [6]: 3%
Population Membrane Permeable-Phenotype (%) [6]: 4%
Population Mitochondria Different-Phenotype (%) [6]: 1%
Population Mitotic Cells (%) [6]: 94%
Population Normal (%) [6]: 96%
Population Pyknosed Nuclei (%) [6]: 1%
Total Cell Count [6]: 2957
Population Apoptotic (%) [7]: 38%
Population Fragmented Nuclei (%) [7]: 14%
Population Healthy Nuclei (%) [7]: 60%
Population Hoechst High Intensity Objects (%) [7]: 20%
Population Membrane Permeable-Phenotype (%) [7]: 6%
Population Mitochondria Different-Phenotype (%) [7]: 18%
Population Mitotic Cells (%) [7]: 61%
Population Normal (%) [7]: 79%
Population Pyknosed Nuclei (%) [7]: 25%
Population Tubulin-Different-Phenotype (%) [7]: 12%
Total Cell Count [7]: 482
Population Apoptotic (%) [8]: 44%
Population Fragmented Nuclei (%) [8]: 7%
Population Healthy Nuclei (%) [8]: 85%
Population Hoechst High Intensity Objects (%) [8]: 10%
Population Membrane Permeable-Phenotype (%) [8]: 1%
Population Mitochondria Different-Phenotype (%) [8]: 27%
Population Mitotic Cells (%) [8]: 55%
Population Normal (%) [8]: 89%
Population Pyknosed Nuclei (%) [8]: 6%
Population Tubulin-Different-Phenotype (%) [8]: 19%
Total Cell Count [8]: 858
